Data set [1] is described as follows: Hydrogen peroxide release activity in potassium phosphate buffer at pH 7.4 after 60 mins by […] based colorimetric assay. The class given is physicochemical. To be noted: pH 7.4, 1 h. In outline: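 Compound incubated in pH 7.4 buffer for 1 h. H2O2 then estimated with a xylenol orange-based colorimetric method.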
The subject of data set [2] is Nucleic Acid. In words: Induction of DNA damage in Escherichia coli pBR322 assessed as supercoiled DNA cleavage at 25 uM after 24 hrs by agarose gel electrophoresis in presence of Cu2+. It counts as nucleic-acid assay. In outline:
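Compound with Cu(II) at 1:1, no added reducing agent. Mixture holds 100 ng form I pBR322 in 10 mM MOPS, pH 7.4, incubated 37 °C for 24 h. Supercoiled-to-nicked (form II) cleavage read on gel against a DNA-only lane.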

The subject of data set [3] is Nucleic Acid. The experiment in a line: Induction of DNA damage in Escherichia coli pBR322 assessed as supercoiled DNA cleavage at 25 uM after 24 hrs by agarose gel electrophoresis. It counts as nucleic-acid assay. Summed up:
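Compound at 25 µM without Cu(II) and with no added reducing agent, incubated with supercoiled pBR322 plasmid DNA. Damage assessed as cleavage of supercoiled form on gel.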

A short description of data set [4]: Superoxide release activity in potassium phosphate buffer at pH 7.4 and 25 uM after 30 mins by […]. In outline: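 Compound incubated in pH 7.4 buffer. Superoxide detected by luminol-based chemiluminescence.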
Data set [5] can be described thus: Hydrogen peroxide release activity in potassium phosphate buffer at pH 7.4 after 60 mins by […] based colorimetric assay in presence of catalase. The class given is physicochemical. To be noted: pH 7.4, 1 h. Summed up: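 Compound incubated at pH 7.4 for 1 h. Reaction mixture then treated with catalase before the xylenol orange colorimetric read-out for H2O2.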

Data set [6] can be described thus: Superoxide release activity in potassium phosphate buffer at pH 7.4 and 25 uM after 30 mins by […] in presence of superoxide dismutase. In outline: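 Compound incubated in pH 7.4 buffer with superoxide dismutase present. Superoxide read by luminol-based chemiluminescence.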
Data set [7] deals with Nucleic Acid. In words: Induction of DNA damage in Escherichia coli pBR322 assessed as supercoiled DNA cleavage at 1 uM after 24 hrs by agarose gel electrophoresis in presence of Cu2+. It counts as nucleic-acid assay. Summed up: (§1)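 Concentration course of 1–10 µM compound with an equimolar amount of Cu(II). Mixture holds 100 ng supercoiled pBR322 plasmid (form I) in 10 mM MOPS, pH 7.4, incubated 37 °C for 24 h. Cleavage to nicked form II read on gel against a DNA-only lane.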

Data set [8] has as its system Nucleic Acid. The experiment in a line: Induction of DNA damage in Escherichia coli pBR322 assessed as supercoiled DNA cleavage at 10 uM after 24 hrs by agarose gel electrophoresis in presence of Cu2+. The class given is nucleic-acid assay. Summed up:
as §1

Activity calls are given as the source filed them. The rule behind the calls is not given here.

On to `C=CCNC1=C(c2ccccc2)C(=O)c2ccccc2C1=O`, for which, in data set [1], the Activity was less than 2 µM.

On to `O=C1C(c2ccccc2)=C(N2CCCCC2)C(=O)c2ccccc21`, for which the outcome in the data set on Nucleic Acid [2] was Active. Besides, the result in the data set on Nucleic Acid [3] was inactive.

Consider `O=C1C(NCc2ccc(Cl)cc2)=C(c2ccccc2)C(=O)c2ccccc21`, for which the Activity in data set [1] was less than 2 µM.

With `CN1CCCC1` [N-METHYL PYRROLIDINE (NMP)], in data set [1], the Activity result was “Not Active”. The outcome in data set [4] was inactive.

Turning to `COc1ccc(CNC2=C(c3ccccc3)C(=O)c3ccccc3C2=O)cc1`, the Activity in data set [1] was less than 2 µM.

`CCCCNC1=C(c2ccccc2)C(=O)c2ccccc2C1=O`: the Activity in data set [1] was less than 2 µM.

`CN(C)CCNC1=C(c2ccccc2)C(=O)c2ccccc2C1=O` came in with an Activity in data set [1] of less than 2 µM.

Consider `O=C1C(Nc2ccccc2)=C(c2ccccc2)C(=O)c2ccccc21`, for which the Activity in data set [1] is less than 2 µM. For the same molecule, the result with Nucleic Acid [2] was Active. Further, the outcome with Nucleic Acid [3] was inactive.

For `O=C1C(c2ccc(F)cc2)=C(N2CCCC2)C(=O)c2ccccc21`, the outcome in data set [1] and in data set [5] was Active. Besides, the outcome with Nucleic Acid [2] was Active. Moreover, in the data set with Nucleic Acid [3], the result was inactive.

For `C1CCNC1` [PYRROLIDINE], the Activity entry in data set [1] is “Not Active”. The result in data set [4] was inactive.

In turn, `COc1ccc(NC2=C(c3ccccc3)C(=O)c3ccccc3C2=O)cc1` displayed an Activity in data set [1] of less than 2 µM.

`O=C1C(NCc2ccccc2)=C(c2ccccc2)C(=O)c2ccccc21` had an Activity in data set [1] of less than 2 µM. Also, in the data set on Nucleic Acid [2], the outcome was Active. In addition, the result in the data set with Nucleic Acid [3] was inactive.

Molecule `NC1=C(c2ccccc2)C(=O)c2ccccc2C1=O` had an Activity in data set [1] of less than 2 µM.

Regarding `CCCNC1=C(c2ccccc2)C(=O)c2ccccc2C1=O`, the Activity in data set [1] was less than 2 µM. Also, the outcome in the data set on Nucleic Acid [2] was Active. The outcome with Nucleic Acid [3] was inactive.

Turning to `O=C1C(Nc2ccc([N+](=O)[O-])cc2)=C(c2ccccc2)C(=O)c2ccccc21`, in data set [1], the Activity was less than 2 µM.

Consider `COc1ccccc1C1=C(N2CCCC2)C(=O)c2ccccc2C1=O`, for which the result in data set [1] and in data set [5] was Active. Also, the outcome with Nucleic Acid [2] was Active. Besides, in the data set with Nucleic Acid [3], the outcome was inactive.

For `COc1ccc(C2=C(N3CCCC3)C(=O)c3ccccc3C2=O)cc1`, the outcome in data set [1] and in data set [5] was Active. In addition, in the data set on Nucleic Acid [2], the result was Active. Also, the result in the data set with Nucleic Acid [3] was inactive.

Turning to `O=C1C(c2ccccc2)=C(N2CCCC2)C(=O)c2ccccc21`, the result (in the data set on Nucleic Acid [2]; in data set [6]; in the data set with Nucleic Acid [7]; with Nucleic Acid [8]; in data set [4]) was Active. Further, the result in data set [5] was Active. Also, the outcome in the data set with Nucleic Acid [3] was inactive.

Values taken from ChEMBL document CHEMBL2029215, “Synthesis, reactive oxygen species generation and copper-mediated nuclease activity profiles of 2-aryl-3-amino-1,4-naphthoquinones” (Bioorg Med Chem Lett, 2012).
